From ChEMBL document CHEMBL4340525, “Tumor-Targeted Delivery of 6-Diazo-5-oxo-l-norleucine (DON) Using Substituted Acetylated Lysine Prodrugs” (J Med Chem, 2019)

Assays:
[1] = Tmax in CES1-deficient C57BL/6 mouse jejunum implanted with mouse EL4 cells assessed as 6-diazo-5-oxo-L-norleucine level at 3.2 mg/kg, sc administered as single dose by LC-MS/MS analysis; type: ADME, organism-based; settings: in vivo
How it was run: (§1)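 Male and female C57BL/6 CES1-/- mice, 6–8 weeks old, carried flank EL4 tumours from SC injection of 1 × 10^6 cells in PBS. Dosing began at about 400 mm3 mean tumour volume. Each mouse got one SC dose of 3.2 mg/kg (1 mg/kg DON equivalent) in ethanol/Tween 80/saline 5:10:85. Plasma, jejunum and tumour were taken at set times, n = 3 per time point. Prodrug and dabsyl-derivatised DON were measured by LC-MS/MS. Noncompartmental analysis: Cmax and Tmax observed, AUClast by log-linear trapezoidal rule.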

[2] = Tmax in CES1-deficient C57BL/6 mouse tumor implanted with mouse EL4 cells assessed as 6-diazo-5-oxo-L-norleucine level at 3.2 mg/kg, sc administered as single dose by LC-MS/MS analysis; type: ADME, organism-based, Neoplasm; settings: in vivo; how it was run: as §1
[3] = Stability in human liver microsomes assessed as parent compound remaining at 1 uM measured after 1 hr by LC-MS/MS analysis; type: ADME, Microsome; settings: read-out: Stability
How it was run: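 Human liver microsomes (0.2 mg/mL protein) or S9 fraction (0.5 mg/mL) were incubated with prodrug at 1 µM final, 37 °C, 1 h with shaking. Reactions were quenched in triplicate with three volumes acetonitrile containing losartan. Parent remaining was taken from analyte/internal-standard peak-area ratio by UHPLC-MS/MS.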

[4] = Stability in swine jejunum assessed as parent compound remaining at 20 uM measured after 1 hr by LC-MS/MS analysis; type: ADME, tissue-based, Sus scrofa; settings: pig
How it was run: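 Washed swine jejunum was diluted 10-fold in 0.1 M potassium phosphate buffer and probe-sonicated. Prodrug was spiked at 20 µM final and incubated 1 h at 37 °C with orbital shaking. Triplicate quench in acetonitrile with losartan internal standard. Percent parent remaining by LC-MS/MS peak-area ratio.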

[5] = Cmax in CES1-deficient C57BL/6 mouse jejunum implanted with mouse EL4 cells at 3.2 mg/kg, sc administered as single dose by LC-MS/MS analysis; type: ADME, organism-based; design: dose 3.2 mg/kg, route subcutaneous; settings: in vivo, BLD = below limit of detection; how it was run: as §1
[6] = AUC (0 to t) in CES1-deficient C57BL/6 mouse tumor implanted with mouse EL4 cells assessed as 6-diazo-5-oxo-L-norleucine level at 3.2 mg/kg, sc administered as single dose by LC-MS/MS analysis; type: ADME, organism-based, Neoplasm; settings: in vivo; how it was run: as §1
[7] = AUC in CES1-deficient C57BL/6 mouse jejunum implanted with mouse EL4 cells assessed as 6-diazo-5-oxo-L-norleucine level at 3.2 mg/kg, sc administered as single dose by LC-MS/MS analysis; settings: in vivo
Homo sapiens = species: Homo sapiens; experiment: (§2) Antiproliferative activity against human P493B cells measured after 72 hrs by CellTiter 96 aqueous one solution cell proliferation assay; type: functional, cell-based
How it was run: (§3)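 P493B lymphoma cells seeded at 20 000 cells/well in growth medium. DMSO stocks added as a 1:10 serial dilution, final 0.2% DMSO. Cells grown 72 h with compound, then given CellTiter 96 AQueous reagent for 2 h and read by absorbance at 490 nm. EC50 obtained by nonlinear regression of log-transformed data.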

[8] = as §2; type: functional, cell-based; how it was run: as §3
[9] = Cmax in CES1-deficient C57BL/6 mouse plasma implanted with mouse EL4 cells at 3.2 mg/kg, sc administered as single dose by LC-MS/MS analysis; type: ADME, organism-based; design: dose 3.2 mg/kg, route subcutaneous; how it was run: as §1
[10] = Tmax in CES1-deficient C57BL/6 mouse plasma implanted with mouse EL4 cells at 3.2 mg/kg, sc administered as single dose by LC-MS/MS analysis; type: ADME, organism-based; how it was run: as §1
[11] = Prodrug conversion in human H69 cells suspended in human plasma assessed as 6-diazo-5-oxo-L-norleucine formation at 20 uM measured after 1 hr by LC-MS/MS analysis; type: ADME, cell-based; settings: nci-h69, 1 h
How it was run: (§4)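 Cells were grown in RPMI 1640 with 10% FBS, washed in DPBS and resuspended in human plasma at 10 million cells/mL. After 5 min preincubation at 37 °C, compound was added at 20 µM final for 1 h. The mix was centrifuged at 10 000g and the washed pellet and plasma were quantified separately. DON was read by LC-MS/MS after dabsyl chloride derivatisation, intact prodrug directly. Standard curves were made in naive cells or plasma.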

[12] = Ratio of AUC (0 to t) in tumor to plasma of CES1-deficient C57BL/6 mouse implanted with mouse EL4 cells assessed as 6-diazo-5-oxo-L-norleucine level at 3.2 mg/kg, sc administered as single dose by LC-MS/MS analysis; type: ADME, organism-based; settings: tumour
How it was run: (§5)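 Tissue-to-tissue ratios of DON AUClast came from noncompartmental analysis. EL4-bearing CES1-/- C57BL/6 mice received one SC dose of 3.2 mg/kg (1 mg/kg DON equivalent) in ethanol/Tween 80/saline 5:10:85. Tumour, jejunum and plasma were sampled over time, n = 3 mice per time point. DON was read by LC-MS/MS after dabsyl chloride derivatisation.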

[13] = Drug level in mouse EL4 cells implanted in CES1-deficient C57BL/6 mouse assessed as tumor cell to plasma ratio at 3.2 mg/kg, sc administered as single dose measured after 1 hr by LC-MS/MS analysis; type: ADME, organism-based
[14] = Cmax in CES1-deficient C57BL/6 mouse tumor implanted with mouse EL4 cells at 3.2 mg/kg, sc administered as single dose by LC-MS/MS analysis; type: ADME, organism-based, Neoplasm; design: dose 3.2 mg/kg, route subcutaneous; settings: in vivo; how it was run: as §1
[15] = Stability in mouse plasma assessed as parent compound remaining at 20 uM measured after 1 hr by LC-MS/MS analysis
[16] = Tmax in CES1-deficient C57BL/6 mouse tumor implanted with mouse EL4 cells at 3.2 mg/kg, sc administered as single dose by LC-MS/MS analysis; type: ADME, organism-based, Neoplasm; how it was run: as §1
[17] = Ratio of AUC (0 to t) in tumor to jejunum of CES1-deficient C57BL/6 mouse implanted with mouse EL4 cells assessed as 6-diazo-5-oxo-L-norleucine level at 3.2 mg/kg, sc administered as single dose by LC-MS/MS analysis; type: ADME, organism-based; settings: in vivo; how it was run: as §5
[18] = AUC (0 to t) in CES1-deficient C57BL/6 mouse plasma implanted with mouse EL4 cells assessed as 6-diazo-5-oxo-L-norleucine level at 3.2 mg/kg, sc administered as single dose by LC-MS/MS analysis; type: ADME, organism-based; settings: in vivo; how it was run: as §1
[19] = Prodrug conversion in human plasma suspended with human DU4475 cells assessed as 6-diazo-5-oxo-L-norleucine formation at 20 uM measured after 1 hr by LC-MS/MS analysis; type: ADME, cell-free; how it was run: as §4
[20] = Prodrug conversion in human P493B cells suspended in human plasma assessed as deacetylation by measuring (6a) (S)-2-{(S)-2-[(Adamantane-1-carbonyl)-amino]-6-amino-hexanoylamino}-6-diazo-5-oxo-hexanoic acid isopropyl ester formation measured after 1 hr by HRMS analysis; type: ADME, cell-based
How it was run: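 Metabolite identification: compound was incubated 1 h with 10 million P493B cells suspended in 1 mL human plasma. Cell pellets were collected and metabolites identified by HRMS.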

[21] = Cmax in CES1-deficient C57BL/6 mouse tumor implanted with mouse EL4 cells assessed as 6-diazo-5-oxo-L-norleucine level at 3.2 mg/kg, sc administered as single dose by LC-MS/MS analysis; type: ADME, organism-based, Neoplasm; design: dose 3.2 mg/kg, route subcutaneous; settings: in vivo; how it was run: as §1
[22] = Stability of the compound in CES1-deficient C57BL/6 mouse plasma measured after 60 mins by UHPLC-MS analysis; type: ADME, cell-free; settings: 1 h

In the case of `CC(=O)NCCCC[C@H](NC(=O)C12CC3CC(CC(C3)C1)C2)C(=O)N[C@@H](CCC(=O)C=[N+]=[N-])C(=O)OC(C)C`, the Tmax [1] is reported as 30 min, the Tmax [2] is reported as 60 min and the remaining at 1 h, 1 µM [3] is reported as 100%. For the same compound, the Stability [4] was greater than 50%, the Cmax [5] was “Bld” and the AUCt [6] was 5.07 nmol·h/g. For the same compound, the AUC [7] was 0.45 nmol·h/g, the Activity (Homo sapiens) was “Dose-dependent effect” and the EC50 [8] was 5 µM. It also gave a Cmax [9] of 0.82 µM, a Tmax [10] of 15 min and a Drug metabolism [11] of 9.95 µM. The “Ratio AUC” value [12] was 5, the Kp at 1 h [13] was 16 and the Cmax [14] was 0.05 nmol/g. The Stability [15] was 0%, the Tmax [16] was 30 min and the “Ratio AUC” value [17] was 11. For the same compound, the AUCt [18] was 1060 nM·h, the Drug metabolism [19] was 0.25 to 0.5 µM and the Drug metabolism [20] was “Metabolite_Detected”. For the same compound, the Cmax [21] was 1.55 nmol/g and the Stability [22] was “Stable”.
